ChEMBL document CHEMBL1125724, “Potential anti-AIDS agents. Synthesis and antiviral activity of naphthalenesulfonic acid derivatives against HIV-1 and HIV-2” (1991)
≈ marks a conversion by molar mass, not a printed value. Blank lines part the entries; values can stand above or below the compound they belong to.

Key:
[1] = molecular target: Human immunodeficiency virus type 1 reverse transcriptase (Human immunodeficiency virus 1) (UniProt Q72547); conditions: 2.8 uM
[2] = molecular target: Human immunodeficiency virus type 1 reverse transcriptase (Human immunodeficiency virus 1) (UniProt Q72547); conditions: 350 uM
[3] = molecular target: Human immunodeficiency virus type 1 reverse transcriptase (Human immunodeficiency virus 1) (UniProt Q72547); conditions: 14 uM
[4] = molecular target: Human immunodeficiency virus type 1 reverse transcriptase (Human immunodeficiency virus 1) (UniProt Q72547); conditions: 350 uM; remark: listed apart in the source
MT4 [5] = assay: Cell viability at a concentration of 4(3.9) ug/mL (uM).; format: functional, Homo sapiens
MT4 [6] = assay: Compound was evaluated for inhibitory effect against MT-4 cells of HIV-2 at a concentration of 100(98) ug/mL (uM).; format: functional, Homo sapiens
Outline: (§1)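 HIV-2 (ROD strain) infected MT-4 cells at multiplicity of infection 0.02, incubated with a range of compound concentrations for 4 days. Viable cells counted by MTT method. Per-concentration inhibition of virus-induced cytopathogenicity; values are means of two separate experiments.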

[7] = molecular target: Human immunodeficiency virus type 1 reverse transcriptase (Human immunodeficiency virus 1) (UniProt Q72547); assay: Compound tested for % inhibition of cell-free HIV-1 Reverse Transcriptase at a concentration of 3.9 uM
Outline: (§2)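 HIV-1 RT came from disrupted, partially purified, concentrated virions. Reaction ran 30 min at 37 °C in 50 mM Tris-HCl pH 8.4 with 2 mM DTT, 100 mM KCl, 10 mM MgCl2, 0.1% Triton X-100, [methyl-3H]dTTP (1 µCi, 30 Ci/mmol), poly(rA)·oligo(dT) template and compound. It was stopped with 5% TCA, and precipitate was filter-collected and scintillation-counted. Variation was at most 10%.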

[8] = molecular target: Human immunodeficiency virus type 1 reverse transcriptase (Human immunodeficiency virus 1) (UniProt Q72547); assay: Compound tested for % inhibition of cell-free HIV-1 Reverse Transcriptase at a concentration of 490 uM
Outline: as §2

[9] = tested on: Human immunodeficiency virus 1; assay: Compound tested for % inhibition of giant cell formation at a concentration of 98 uM
[10] = molecular target: Human immunodeficiency virus type 1 reverse transcriptase (Human immunodeficiency virus 1) (UniProt Q72547); assay: Compound tested for % inhibition of cell-free HIV-1 Reverse Transcriptase at a concentration of 19.6 uM
Outline: as §2

MT4 [11] = assay: Compound tested for its inhibition of HIV-1 induced cytopathogenicity in MT-4 cells.; format: functional; conditions: Homo sapiens, read-out: ED50 (the source's name)
Outline: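 MT-4 cells infected with HIV-1 (HTLV-III_B) at MOI 0.02 and incubated 4 days with a range of compound concentrations. Viable cells were counted by MTT. ED50 is the 50% antiviral dose from inhibition of virus-induced cytopathogenicity, given as the mean of two separate experiments.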

MT4 [12] = assay: Cell viability at a concentration of 100(98) ug/mL (uM).; format: functional, Homo sapiens
MT4 [13] = assay: Cell viability at a concentration of 20(19.6) ug/mL (uM).; format: functional, Homo sapiens
MOLT-4 (Homo sapiens) = assay: Compound tested for % inhibition of giant cell formation at a concentration of 98 uM
MT4 [14] = assay: Compound was evaluated for inhibitory effect against MT-4 cells of HIV-1 at a concentration of 20(19.6) ug/mL (uM).; format: functional, Homo sapiens
Outline: (§3)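 HIV-1 (HTLV-III_B) infected MT-4 cells at multiplicity of infection 0.02, incubated with a range of compound concentrations for 4 days. Viable cells counted by MTT method. Per-concentration inhibition of virus-induced cytopathogenicity; values are means of two separate experiments.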

MT4 [15] = assay: Cell viability at a concentration of 0.8(0.8) ug/mL (uM).; format: functional, Homo sapiens
MT4 [16] = assay: Compound tested for its inhibition of HIV-2 induced cytopathogenicity in MT-4 cells.; format: functional; conditions: Homo sapiens, read-out: ED50 (the source's name)
Outline: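 MT-4 cells infected with HIV-2 (ROD) at MOI 0.02 and incubated 4 days with a range of compound concentrations. Viable cells were counted by MTT. ED50 is the dose giving 50% inhibition of virus-induced cytopathogenicity, given as the mean of two separate experiments.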

MT4 [17] = assay: Compound was evaluated for inhibitory effect against MT-4 cells of HIV-1 at a concentration of 4(3.9) ug/mL (uM).; format: functional, Homo sapiens
Outline: as §3

MT4 [18] = assay: Compound was evaluated for inhibitory effect against MT-4 cells of HIV-2 at a concentration of 20(19.6) ug/mL (uM).; format: functional, Homo sapiens
Outline: as §1

MT4 [19] = assay: Compound was evaluated for inhibitory effect against MT-4 cells of HIV-2 at a concentration of 0.8(0.8) ug/mL (uM).; format: functional, Homo sapiens
Outline: as §1

MT4 [20] = assay: Compound was evaluated for inhibitory effect against MT-4 cells of HIV-1 at a concentration of 0.8(0.8) ug/mL (uM).; format: functional, Homo sapiens
Outline: as §3

MT4 [21] = assay: Compound tested for its ability to reduce viability of mock-infected MT-4 cells.; format: functional; conditions: Homo sapiens, read-out: CD50 (the source's name)
Outline: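 Mock-infected MT-4 cells were incubated 4 days with a range of compound concentrations, and viability was read by MTT. CD50 is the 50% cytotoxic dose from reduced viability, given as the mean of two separate experiments.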

MT4 [22] = assay: Compound was evaluated for inhibitory effect against MT-4 cells of HIV-1 at a concentration of 100(98) ug/mL (uM).; format: functional, Homo sapiens
Outline: as §3

[23] = molecular target: Human immunodeficiency virus type 1 reverse transcriptase (Human immunodeficiency virus 1) (UniProt Q72547); assay: Inhibitory dose at a concentration 490 uM cell-free HIV-1 Reverse Transcriptase
Outline: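 HIV-1 RT from disrupted, partially purified and concentrated virions. 37 °C for 30 min in 50 mM Tris-HCl pH 8.4, 2 mM DTT, 100 mM KCl, 10 mM MgCl₂, 0.1% Triton X-100, 1 µCi [methyl-³H]dTTP, 0.01 unit poly(rA)·oligo(dT). Stopped with 5% TCA; precipitate collected on glass-fiber filters and counted by scintillation. Means of two experiments; variation ≤10%.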

MT4 [24] = assay: Compound was evaluated for inhibitory effect against MT-4 cells of HIV-2 at a concentration of 4(3.9) ug/mL (uM).; format: functional, Homo sapiens
Outline: as §1

inhibition [1]: 18% | inhibition [2]: 92% | inhibition [3]: 22% | ID50 [4]: 42 µg/mL (≈ 32.4 µM)
SMILES: Cc1ccc(C(=O)Nc2ccc(S(=O)(=O)O)c3cc(S(=O)(=O)O)cc(S(=O)(=O)O)c23)cc1NC(=O)c1cccc(NC(=O)Nc2cccc(C(=O)Nc3cc(C(=O)Nc4ccc(S(=O)(=O)O)c5cc(S(=O)(=O)O)cc(S(=O)(=O)O)c45)ccc3C)c2)c1

SMILES: O=S(=O)([O-])c1cc(O)c2c(NS(=O)(=O)c3ccc(-c4ccc(S(=O)(=O)Nc5cc(S(=O)(=O)[O-])cc6cc(S(=O)(=O)[O-])cc(O)c56)cc4)cc3)cc(S(=O)(=O)[O-])cc2c1.[Na+].[Na+].[Na+].[Na+]
Cell viability (MT4 [5]): 0 | Inhibition (MT4 [6]): 100% | inhibition [7]: 0% | inhibition [8]: 100% | inhibition [9]: 100% | inhibition [10]: 30% | EC50 (MT4 [11]): 7.8 µg/mL | Cell viability (MT4 [12]): 0 | Cell viability (MT4 [13]): 0 | inhibition at 98 µM (MOLT-4 (Homo sapiens)): 100% | Inhibition (MT4 [14]): 100% | Cell viability (MT4 [15]): 0 | EC50 (MT4 [16]): 37 µg/mL | Inhibition (MT4 [17]): 15% | Inhibition (MT4 [18]): 20% | Inhibition (MT4 [19]): 6% | Inhibition (MT4 [20]): 5% | CC50 (MT4 [21]): > 100 µg/mL | Inhibition (MT4 [22]): 100% | ID50 [23]: 190 µg/mL | Inhibition (MT4 [24]): 7%
